From ChEMBL document CHEMBL1138787, “Synthesis and evaluation of nitrofuranylamides as novel antituberculosis agents” (J Med Chem, 2004)

Legend:
[1] = target: UDP-galactopyranose mutase (Mycobacterium tuberculosis, UniProt P9WIQ1); test: Inhibition of Mycobacterium tuberculosis UDP-galactose mutase expressed in Escherichia coli UDP-6 [3H]- Galf; parameters: species or system H37Rv
Summary of the method: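 Reverse-direction radiometric Glf assay on crude soluble enzyme extract, preactivated 30 min at 37 °C in 25 mM MOPS with NADH and FAD. Each 25 µL well held MOPS pH 7.2, MgCl2, NADH, FAD, 2.3 µg protein, 20 pmol UDP-6-[3H]Galf and 1 µL DMSO. Inhibitors at 100-6.3 µM; reaction 5-20 min. Conversion read by HPLC or periodate filter-plate counting; IC50 calculated.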

[2] = The protein binding is expressed as percent bound as determined by VolSurf; format: ADME; settings: read-out: Protein binding (converted)
[3] = tested on: Mycobacterium tuberculosis; test: Activity against Mycobacterium tuberculosis H37Ra; format: functional
Summary of the method: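 Microbroth dilution in microtiter plates. H37Ra grown in Middlebrook 7H9 to OD650 0.4-0.6, then diluted to OD650 0.01. 100 µL of cells added to serial compound dilutions and incubated 37 °C for 8 days, growth read visually. MIC90 taken as wells with >90% growth inhibition; isoniazid positive control on every plate.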

Vero = test: Selectivity is the ratio of cytotoxicity compared to TBMIC; format: functional
Summary of the method: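 Ratio of VERO cell toxicity IC50 to M. tuberculosis H37Ra MIC. VERO monolayers were exposed to 3-fold compound dilutions for 72 h, and viability was read by tetrazolium reduction at 490 nm, with untreated and SDS-lysed cells as 0% and 100%. MIC was by microbroth dilution in 7H9 (OD650 0.01 inoculum), 37 °C for 8 days, with visual 90% growth inhibition.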

[4] = tested on: Mycobacterium tuberculosis; test: Viable Mycobacterium tuberculosis in spleen of infected Mice after an 8-day drug treatment; Dose is 25 mg/kg; format: functional
Summary of the method: (§1)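 C57BL/6 interferon-γ gene-depleted (GKO) mice infected by low-dose aerosol. Eight daily treatments started 18 days postinfection. At day 28, lung and spleen homogenates serially diluted onto Middlebrook 7H11 agar and incubated 4 weeks at 37 °C. CFU log-transformed and reported ±SEM; one-way Dunnett multiple-comparison ANOVA, significance at 95% confidence.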

[5] = tested on: Mycobacterium tuberculosis; test: Viable Mycobacterium tuberculosis in lungs of infected Mice after an 8-day drug treatment; Dose is 25 mg/kg; format: functional, Lung; summary of the method: as §1
[6] = tested on: Mycobacterium tuberculosis; test: Viable Mycobacterium tuberculosis in spleen of infected Mice after an 8-day drug treatment; Dose is 300 mg/kg; format: functional; summary of the method: as §1
[7] = tested on: Mycobacterium tuberculosis; test: Viable Mycobacterium tuberculosis in lungs of infected Mice after an 8-day drug treatment; Dose is 300 mg/kg; format: functional, Lung; summary of the method: as §1
[8] = tested on: Mycobacterium tuberculosis; test: Viable Mycobacterium tuberculosis in spleen of infected Mice after an 8-day drug treatment; Dose is 150 mg/kg; format: functional; summary of the method: as §1
[9] = tested on: Mycobacterium tuberculosis; test: Viable Mycobacterium tuberculosis in lungs of infected Mice after an 8-day drug treatment; Dose is 150 mg/kg; format: functional, Lung; summary of the method: as §1

UDP-galactopyranose mutase, sequence (P9WIQ1 whole entry): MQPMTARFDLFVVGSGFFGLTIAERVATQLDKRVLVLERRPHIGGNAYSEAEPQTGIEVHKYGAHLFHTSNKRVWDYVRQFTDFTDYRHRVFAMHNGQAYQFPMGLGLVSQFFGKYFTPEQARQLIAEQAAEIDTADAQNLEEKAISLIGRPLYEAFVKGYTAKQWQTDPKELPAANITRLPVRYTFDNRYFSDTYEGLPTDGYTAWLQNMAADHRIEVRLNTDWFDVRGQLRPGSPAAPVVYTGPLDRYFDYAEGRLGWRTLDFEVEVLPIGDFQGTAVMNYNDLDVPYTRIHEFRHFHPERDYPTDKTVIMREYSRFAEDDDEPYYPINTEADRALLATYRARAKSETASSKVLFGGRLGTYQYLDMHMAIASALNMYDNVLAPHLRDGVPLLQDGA

## C[C@@H](NC(=O)c1ccc([N+](=O)[O-])o1)c1ccccc1
[1]
  IC50: 150 µM
[2]
  fraction unbound: 0.289
[3]
  TBMIC: 3.1 µg/mL
Vero
  Selectivity index: 7.6

## COc1cc(NC(=O)c2ccc([N+](=O)[O-])o2)ncn1
[2]
  fraction unbound: 0.469
[3]
  TBMIC: 1.6 µg/mL

## COc1ccccc1CNC(=O)c1ccc([N+](=O)[O-])o1
[1]
  IC50: 358 µM
[2]
  fraction unbound: 0.335
[3]
  TBMIC: 1.6 µg/mL

## O=C(NCc1ccccc1Cl)c1ccc([N+](=O)[O-])o1
[1]
  IC50: 53.4 µM
[2]
  fraction unbound: 0.313
[3]
  TBMIC: 1.6 µg/mL
Vero
  Selectivity index: 7.3

## O=C(Nc1cccnc1)c1ccc([N+](=O)[O-])o1
[1]
  IC50: 206 µM
[2]
  fraction unbound: 0.447
[3]
  TBMIC: 6.25 µg/mL
Vero
  Selectivity index: 2.1

## COc1cccc(NC(=O)c2ccc(S(=O)(=O)c3ccccc3)o2)c1
[1]
  IC50: 64.4 µM
[2]
  fraction unbound: 0.485
[3]
  TBMIC: 6.25 µg/mL
Vero
  Selectivity index: 4.1

## N#Cc1ccc(NC(=O)c2ccc([N+](=O)[O-])o2)cc1
[1]
  IC50: 393 µM
[2]
  fraction unbound: 0.249
[3]
  TBMIC: 0.8 µg/mL
Vero
  Selectivity index: 4.4

## O=C(Nc1ccccn1)c1ccc([N+](=O)[O-])o1
[1]
  IC50: 227 µM
[2]
  fraction unbound: 0.438
[3]
  TBMIC: 3.12 µg/mL
Vero
  Selectivity index: 3.5

## COc1ccc(NC(=O)c2ccc([N+](=O)[O-])o2)cc1
[1]
  IC50: 160 µM
[2]
  fraction unbound: 0.369
[3]
  TBMIC: 0.4 µg/mL
Vero
  Selectivity index: 53.6

## O=C(NC12CC3CC(CC(C3)C1)C2)c1ccc([N+](=O)[O-])o1
[1]
  IC50: 169 µM
[3]
  TBMIC: 3.1 µg/mL

## NNC(=O)c1ccncc1 [ISONIAZID]
[4]
  Activity: 3.2 log CFU
[5]
  Activity: 5.5 log CFU

## O=C(NCc1ccccn1)c1ccc([N+](=O)[O-])o1
[1]
  IC50: 481 µM
[2]
  fraction unbound: 0.427
[3]
  TBMIC: 0.8 µg/mL

## O=C(Nc1cccc(Br)c1)c1ccc([N+](=O)[O-])o1
[1]
  IC50: 35.4 µM
[2]
  fraction unbound: 0.311
[3]
  TBMIC: 0.6 µg/mL
Vero
  Selectivity index: 9.6

## O=C(Nc1cccc(F)c1)c1ccc([N+](=O)[O-])o1
[1]
  IC50: 112 µM
[2]
  fraction unbound: 0.334
[3]
  TBMIC: 0.8 µg/mL
[6]
  Activity: 7 log CFU
[7]
  Activity: 8.4 log CFU
Vero
  Selectivity index: 11.6

## O=C(Nc1cccc(OCc2ccccc2)c1)c1ccc([N+](=O)[O-])o1
[1]
  IC50: 82.8 µM
[2]
  fraction unbound: 0.13
[3]
  TBMIC: 12.5 µg/mL

## C[C@H](NC(=O)c1ccc([N+](=O)[O-])o1)c1ccccc1
[1]
  IC50: 146 µM
[2]
  fraction unbound: 0.259
[3]
  TBMIC: 1.6 µg/mL
Vero
  Selectivity index: 16

## COc1cccc2sc(NC(=O)c3ccc([N+](=O)[O-])o3)nc12
[1]
  IC50: 210 µM
[2]
  fraction unbound: 0.257
[3]
  TBMIC: 1.6 µg/mL

## O=C(NC1CCCCC1)c1ccc([N+](=O)[O-])o1
[1]
  IC50: 281 µM
[2]
  fraction unbound: 0.352
[3]
  TBMIC: 3.1 µg/mL
Vero
  Selectivity index: 2.9

## CN(C(=O)c1ccc([N+](=O)[O-])o1)c1ccccc1
[1]
  IC50: 260 µM
[2]
  fraction unbound: 0.332
[3]
  TBMIC: 3.12 µg/mL
Vero
  Selectivity index: 7.6

## COc1cccc(NC(=O)c2ccc([S+]([O-])c3ccccc3)o2)c1 (configuration not stated)
[2]
  fraction unbound: 0.39
[3]
  TBMIC: 6.25 µg/mL
Vero
  Selectivity index: 10.4

## COc1ccc(CNC(=O)c2ccc([N+](=O)[O-])o2)cc1OC
[1]
  IC50: 75.1 µM
[2]
  fraction unbound: 0.363
[3]
  TBMIC: 0.2 µg/mL
[6]
  Activity: 6 log CFU
[7]
  Activity: 6.5 log CFU
Vero
  Selectivity index: 90.9

## O=C(NCc1ccco1)c1ccc([N+](=O)[O-])o1
[1]
  IC50: 246 µM
[2]
  fraction unbound: 0.38
[3]
  TBMIC: 6.25 µg/mL
Vero
  Selectivity index: 0.7

## O=C(Nc1cccc(Cl)c1)c1ccc([N+](=O)[O-])o1
[1]
  IC50: 56.3 µM
[3]
  TBMIC: 0.8 µg/mL
[6]
  Activity: 7.3 log CFU
[7]
  Activity: 8.3 log CFU
Vero
  Selectivity index: 8.6

## Cc1ncc([N+](=O)[O-])n1CCO [METRONIDAZOLE]
[8]
  Activity: 6.9 log CFU
[9]
  Activity: 8.5 log CFU

## O=C(Nc1ccccc1)c1ccc([N+](=O)[O-])o1
[1]
  IC50: 94.7 µM
[2]
  fraction unbound: 0.325
[3]
  TBMIC: 0.8 µg/mL
Vero
  Selectivity index: 2.7

## COc1ccc(CNC(=O)c2ccc([N+](=O)[O-])o2)cc1
[1]
  IC50: 416 µM
[2]
  fraction unbound: 0.347
[3]
  TBMIC: 0.1 µg/mL
Vero
  Selectivity index: 163.6

## O=C(NC1CCc2ccccc21)c1ccc([N+](=O)[O-])o1 (configuration not stated)
[1]
  IC50: 264 µM
[2]
  fraction unbound: 0.23
[3]
  TBMIC: 3.1 µg/mL
Vero
  Selectivity index: 3.3

## COc1cccc(CNC(=O)c2ccc([N+](=O)[O-])o2)c1OC
[1]
  IC50: 464 µM
[2]
  fraction unbound: 0.356
[3]
  TBMIC: 1.2 µg/mL

## COc1ccc(CCNC(=O)c2ccc([N+](=O)[O-])o2)cc1
[1]
  IC50: 58.6 µM
[2]
  fraction unbound: 0.288
[3]
  TBMIC: 0.8 µg/mL
Vero
  Selectivity index: 25.6

## O=C(NC1CCCc2ccccc21)c1ccc([N+](=O)[O-])o1 (configuration not stated)
[1]
  IC50: 112 µM

## COc1ccc(CNC(=O)c2ccc([N+](=O)[O-])o2)c(OC)c1
[1]
  IC50: 111 µM
[2]
  fraction unbound: 0.409
[3]
  TBMIC: 0.4 µg/mL
Vero
  Selectivity index: 13.5

## COc1ccc(CCNC(=O)c2ccc([N+](=O)[O-])o2)cc1OC
[1]
  IC50: 165 µM
[2]
  fraction unbound: 0.303
[3]
  TBMIC: 0.4 µg/mL
Vero
  Selectivity index: 68.6

## COc1ccc(N(C)C(=O)c2ccc([N+](=O)[O-])o2)cc1
[1]
  IC50: 500 µM
[2]
  fraction unbound: 0.395
[3]
  TBMIC: 6.25 µg/mL
Vero
  Selectivity index: 4

## O=C(NCCc1ccccc1)c1ccc([N+](=O)[O-])o1
[1]
  IC50: 315 µM
[2]
  fraction unbound: 0.246
[3]
  TBMIC: 1.6 µg/mL
Vero
  Selectivity index: 15.7

## O=C(c1ccc([N+](=O)[O-])o1)N1CCc2ccccc21
[2]
  fraction unbound: 0.25
[3]
  TBMIC: 0.8 µg/mL
Vero
  Selectivity index: 9.9

## O=C(Nc1cc[nH]n1)c1ccc([N+](=O)[O-])o1
[1]
  IC50: 729 µM
[2]
  fraction unbound: 0.513
[3]
  TBMIC: 6.25 µg/mL
Vero
  Selectivity index: 1.2

## O=C(Nc1cnccn1)c1ccc([N+](=O)[O-])o1
[1]
  IC50: 692 µM
[2]
  fraction unbound: 0.528
[3]
  TBMIC: 6.25 µg/mL

## O=C(Nc1ccncc1)c1ccc([N+](=O)[O-])o1
[1]
  IC50: 184 µM
[2]
  fraction unbound: 0.446
[3]
  TBMIC: 3.12 µg/mL
Vero
  Selectivity index: 2.2

## COc1cccc(NC(=O)c2ccc([N+](=O)[O-])o2)c1
[8]
  Activity: 7.2 log CFU
[1]
  IC50: 160 µM
[2]
  fraction unbound: 0.364
[9]
  Activity: 8 log CFU
[3]
  TBMIC: 0.8 µg/mL
Vero
  Selectivity index: 23.3

## COc1cc(CNC(=O)c2ccc([N+](=O)[O-])o2)cc(OC)c1OC
[1]
  IC50: 184 µM
[2]
  fraction unbound: 0.344
[3]
  TBMIC: 0.8 µg/mL
Vero
  Selectivity index: 29.5

## O=C(Nc1cccc(O)c1)c1ccc([N+](=O)[O-])o1
[1]
  IC50: 314 µM
[2]
  fraction unbound: 0.391
[3]
  TBMIC: 1.6 µg/mL
Vero
  Selectivity index: 7.8
